# Screening results as filed in PubChem.
# STAT3 act – IL-6 driven STAT3 reporter potentiators, primary screen, U3A cells, luciferase, luminescence, MLSCN library; 190,000 compounds, 0.91% hits; activation (% of control), % at 5.6 µM; IL-6 STAT3-luciferase reporter; 100% = signal with IL-6 EC80 alone;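 active = activation above the screen-wide mean of compound activation plus 3 SD, cut at about 130% in these data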;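 note: 0% = background luminescence of wells with medium and substrate only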
#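 Assay system – human STAT1-deficient U3A cells with stable STAT3-luciferase reporter · Also added – IL-6 (33 ng/mL) · Schedule – compound 1 h, then IL-6 6 h at 37 °C · Technique – reporter luminescence signal · Evaluation – % activation versus median of IL-6-stimulated wells · Benchmarks – IL-6-only wells as 100% reference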
# STAT1 inh – STAT1 signaling inhibitors, primary screen, cell-based, HTS, luciferase reporter | inhibition, % at 5.5 µM | AID 920, 2007 | NIH 3T3 STAT1-luciferase reporter, IFN-gamma, luminescence | 200,000 compounds, 0.35% hits;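 active = inhibition above a set limit, the mean inhibition across all tested compounds plus 3 SD, cut at about 34% in these data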;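 note: 0% = IFN-gamma with DMSO and 100% = IFN-gamma with 300 µM nifuroxazide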
# STAT3 blocker – IL-6 driven STAT3 reporter inhibitors, primary screen, U3A cells, luciferase, luminescence, MLSCN library; inhibition, % at 5.5 µM; IL-6 STAT3-luciferase reporter; host cell line lacks STAT1; 190,000 compounds, 0.89% hits;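 active = inhibition above the mean inhibition across all screened compounds plus 3 SD, cut at about 44% in these data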;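 note: 0% = DMSO only wells and 100% = 100 µM nifuroxazide control wells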
# HSP90 inh – HSP90 inhibitors, primary screen, cell lysate, luminescence; Heat shock protein HSP 90 (rabbit reticulocyte lysate; luciferase refolding); Rabbit reticulocyte lysate, luciferase refolding luminescence, 3 h; AID 1789, 2009; inhibition, % at 5.6 µM; 290,000 compounds, 0.91% hits;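 active = inhibition above the screen-wide mean plus 3 SD, computed separately per campaign, cut at about 16% in these data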;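 note: 0% = DMSO wells and 100% = 60 µM geldanamycin wells; inhibitors lower the luminescence because luciferase stays unfolded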
# HSP90 inh confirm – HSP90 inhibitors, confirmation, cell lysate, luminescence; shares compounds with HSP90 inh; rabbit reticulocyte lysate, luciferase refolding luminescence, 3 h; inhibition, % at 5.9 µM; 2,300 compounds, 64% hits; in the data active = inhibition above about 18%;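 note: 0% = vehicle wells and 100% = reference inhibitor wells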
# FLuc counter – firefly luciferase inhibitors, HSP90 counter-screen, confirmation, artefact control for HSP90 inhibitor project, biochemical, luminescence, triplicate; purified native firefly luciferase; AID 1847, 2009; inhibition, % at 5.9 µM; shares compounds with HSP90 inh; 2,300 compounds, 48% hits;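 active = inhibition above the mean inhibition of all tested sample wells plus 3 SD, cut at about 10% in these data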;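 note: 0% = DMSO with luciferase and 100% = wells lacking luciferase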
# Target sequence (P08659 whole entry, looked up): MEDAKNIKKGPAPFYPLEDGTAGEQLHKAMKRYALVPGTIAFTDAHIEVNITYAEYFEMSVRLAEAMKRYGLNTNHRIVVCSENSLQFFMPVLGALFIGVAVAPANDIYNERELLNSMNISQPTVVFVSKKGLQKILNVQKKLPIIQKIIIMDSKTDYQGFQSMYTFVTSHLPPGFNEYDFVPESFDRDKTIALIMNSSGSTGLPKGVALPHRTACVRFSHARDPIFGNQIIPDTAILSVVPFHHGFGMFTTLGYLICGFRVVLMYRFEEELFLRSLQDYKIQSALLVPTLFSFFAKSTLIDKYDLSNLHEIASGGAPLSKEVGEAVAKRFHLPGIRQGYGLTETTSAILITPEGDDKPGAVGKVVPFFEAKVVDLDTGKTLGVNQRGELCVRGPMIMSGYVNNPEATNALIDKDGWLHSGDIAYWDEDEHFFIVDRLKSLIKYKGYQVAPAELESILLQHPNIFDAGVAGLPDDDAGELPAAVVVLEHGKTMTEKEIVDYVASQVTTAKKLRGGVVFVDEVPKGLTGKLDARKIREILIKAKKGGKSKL
# * = called active by the depositor; · = no result shown. Most compounds without a hit are left out; they make up all but 2% or so of the library.
SMILES,STAT3 act,STAT1 inh,STAT3 blocker,HSP90 inh,HSP90 inh confirm,FLuc counter
COc1ccc(C(=O)NCCn2ccc3ccccc32)c(OC)c1,126.2,-21.0,-25.2,37.6*,15.8,-9.4
Cc1ccc(S(=O)(=O)N2CCC(N3CCN(C)CC3)CC2)cc1Cl,·,·,·,7.7,·,·
Oc1c(Br)cc(Br)cc1CNn1cnnc1,·,·,·,66.7*,-3.5,-4.5
C#CCOCCOCCOCCNc1nc(N2CCN(C(=O)[C@H](Cc3ccc(O)cc3)n3cc([C@@H](N)C(C)CC)nn3)CC2)nc(N2CCN(C(=O)[C@H](CCCCN)n3cc([C@@H](N)CO)nn3)CC2)n1 (some centres not stated),·,8.7,·,20.8*,-2.1,-5.4
C/C(=N\Nc1ccccc1C(=O)O)c1ccncc1,·,·,·,-4.5,·,·
COc1ccc2cc(C(C)C(=O)N3CCC(C)CC3)ccc2c1 (configuration not stated),·,·,·,7.5,·,·
COc1cc2cc(C(=O)N3CCOCC3)cc(-c3ccc(C)cc3)c2cc1OC,·,·,·,50.1*,5.0,1.3
Cc1ccccc1-c1nnc(SCC(=O)NC2CCCCC2)o1,88.4,0.6,17.5,-2.8,·,·
COC(=O)c1ccccc1OCCOc1ccccc1C(=O)OC,105.9,-0.6,-2.1,-3.2,·,·
O=C(Nc1ccc2c(c1)OCCO2)c1ccccn1,45.1,47.0*,69.5*,24.8*,66.6*,52.6*
CSc1nnc(NC(=O)c2ccc3c(c2)OCO3)s1,·,·,·,54.5*,81.5*,71.8*
CC1CCCCC1NC(=O)c1cccc(N2C(=O)C3C4C=CC(C4)C3C2=O)c1 (configuration not stated),·,·,·,-5.8,·,·
O=C(Nc1ccccc1)c1ccc(=O)[nH]n1,·,·,·,-3.3,·,·
Cc1ccc(N(CC(=O)NC2CCCCC2)C(=O)CCCC(=O)Nc2ccccn2)cc1,·,·,·,-1.4,·,·
CCc1nnc(N/N=C/c2c(C)[nH]c3ccccc23)n1N,105.4,-16.1,4.8,75.0*,-0.8,-3.4
c1ccc(-n2ncc3c(N4CCCCC4)ncnc32)cc1,25.1,65.7*,96.3*,56.1*,79.7*,73.7*
CC(OC(=O)c1cc(-c2cccnc2)nc2ccccc12)C(=O)Nc1ccc2ccccc2c1 (configuration not stated),95.7,-0.8,5.0,0.8,·,·
O=C(COc1ccc2c(c1)OCO2)Nc1nccs1,·,·,·,37.1*,52.7*,36.4*
CC(C)c1ccc(/C=C/c2[nH]c(=O)[nH]c(=O)c2[N+](=O)[O-])cc1,·,·,·,7.8,·,·
COc1ccc(-c2cc(C(F)(F)F)c(C#N)c(SCC(=O)Nc3nc(C)co3)n2)cc1,106.4,-3.2,4.1,-3.1,·,·
Cc1cc(C)n(-c2n[nH]c(=O)c3ccccc23)n1,·,·,·,2.5,·,·
COC(=O)c1cc(S(=O)(=O)NCc2cc(OC)c(OC)c(OC)c2)cn1C,·,·,·,-5.1,·,·
CCC(=O)N1CCN(c2ccc(NC(=O)c3ccco3)cc2Cl)CC1,·,·,·,1.4,·,·
Cc1csc(NC(=O)c2ccc(N3CCCC3=O)cc2)n1,25.0,65.2*,89.3*,42.2*,77.0*,68.3*
COc1ccc(N/C=C/C(=O)c2ccccc2)cc1,·,·,·,53.8*,88.4*,80.6*
SMILES,STAT3 act,STAT1 inh,STAT3 blocker,HSP90 inh,HSP90 inh confirm,FLuc counter
O=C(c1ccc(CS(=O)c2cccc(Cl)c2)o1)N1CCN(c2ccccn2)CC1 (configuration not stated),·,·,·,-5.7,·,·
CN(C)c1ccc(/C=N/Nc2cccc(C(=O)O)c2)cc1,·,·,·,76.0*,97.1*,94.2*
Cc1cccc(N2CCN(CCCNC(=O)c3ccc(NC(=O)C4=CSCCO4)cc3)CC2C)c1 (configuration not stated),·,·,·,-1.4,·,·
NNC(=O)CN1CCCc2ccccc21,106.8,-54.1,-6.8,24.8*,46.0*,39.3*
Cc1nc(NC(=O)c2ccccc2)sc1-c1csc(NCCc2ccccc2)n1,89.4,0.7,15.8,41.8*,19.3*,-7.1
O=C(CSc1nnc(C2CCCCC2)o1)Nc1ccccc1Cl,·,·,·,-2.6,·,·
C/C(=N\NC(=O)c1ccc(CSc2nc(C)cc(C)n2)cc1)c1ccco1,95.3,8.9,14.1,1.2,·,·
O=C(O)c1cccc(N/N=C/c2ccc(-c3ccccc3)cc2)c1,62.5,47.3*,48.1*,28.0*,53.6*,67.3*
O=C(NCCN1CCCCC1)Nc1ccc(F)cc1,·,·,·,0.9,·,·
Cn1c(-c2ccc(F)cc2)cnc1SCC(=O)N1CCCc2ccccc21,96.7,6.2,7.6,-1.4,·,·
CCCCN(C)CCN1C(=O)C2C(C(=O)Nc3ccc(C)cc3)C3C=CC2(O3)C1C(=O)NC1CCCCC1 (configuration not stated),·,·,·,4.5,·,·
Cc1ccc(Cn2ncc3c(N4CCN(C)CC4)ncnc32)cc1,95.4,0.1,10.6,-3.7,·,·
O=C(CSc1nnc(NC(=O)c2ccccc2)s1)NCc1ccco1,·,·,·,2.5,·,·
Cc1nnc(NC(=O)C2CC(=O)N(c3ccccc3)C2)s1 (configuration not stated),·,·,·,-1.9,·,·
Oc1ccc(Cl)cc1CNc1cccc2cccnc12,·,·,·,26.6*,3.2,-4.4
Cc1oc(-c2ccc3c(c2)OCCO3)cc1C(=O)NC(CCC(=O)O)C(=O)O (configuration not stated),106.2,-9.7,-4.4,63.8*,77.3*,33.1*
Cc1nc(NC(=O)c2ccccc2)sc1-c1csc(N)n1,77.2,-28.9,29.6,61.0*,11.3,-23.9
COC(=O)c1ccccc1OCCCOc1ccc(C=O)cc1OC,130.3,-37.6,-37.6,60.3*,70.2*,-10.4
Cn1c(-c2ccc(F)cc2)cnc1SCC(=O)N1CCCCC1,72.3,-42.0,33.9,18.5*,27.5*,18.9*
COc1ccccc1/C=C/C=N/Nc1cccc(C(=O)O)c1,·,·,·,56.6*,64.1*,49.4*
CNC(=O)NC(=O)COc1ccc2oc3c(c2c1)CCCC3,·,·,·,-1.9,·,·
Cc1nc(Nc2ccc(C(=O)O)cc2)sc1-c1ccccc1,40.6,-33.4,71.7*,34.2*,83.9*,63.0*
COc1ccc(O)c(/C=N/n2c(-c3ccco3)csc2=Nc2cccnc2)c1,103.2,-4.3,-5.0,2.1,·,·
